Assay results from ChEMBL document CHEMBL3044889, “Synthesis and quantitative structure-activity relationship (QSAR) study of novel 4-acyloxypodophyllotoxin derivatives modified in the A and C rings as insecticidal agents” (2013).

What was measured:
Assay type in all cases: functional
Mythimna separata [1] = experiment: Insecticidal activity against pre-third-instar larvae of Mythimna separata (Oriental armyworm) assessed as corrected mortality rate at 1 mg/ml measured after 35 days by the leaf-dipping method; conditions: 840 h
How it was run: (§1)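 Test solutions 1 mg/mL in acetone; fresh wheat leaves dipped 3 s, air-dried indoors; acetone-only leaves as blank control. Ten larvae per dish fed treated leaves, topped up if consumed; untreated fresh leaves from 48 h until adult emergence. Held at 25 ± 2 °C, RH 65-80%, 12 h/12 h light/dark. Corrected mortality = (T − C) × 100/(1 − C).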

Mythimna separata [2] = experiment: Insecticidal activity against pre-third-instar larvae of Mythimna separata (Oriental armyworm) assessed as corrected mortality rate at 1 mg/ml measured after 20 days by the leaf-dipping method; conditions: 480 h; how it was run: as §1
Mythimna separata [3] = experiment: Insecticidal activity against pre-third-instar larvae of Mythimna separata (Oriental armyworm) assessed as corrected mortality rate at 1 mg/ml measured after 10 days by the leaf-dipping method; conditions: 240 h; how it was run: as §1

Row | Compound | mortality at 1000 µg/mL (Mythimna separata [1]) | mortality at 1000 µg/mL (Mythimna separata [2]) | mortality at 1000 µg/mL (Mythimna separata [3])
1 | COc1cc2c(cc1OC)[C@H](OC(=O)c1ccccc1)[C@H]1COC(=O)[C@@H]1[C@@H]2c1cc(OC)c(OC)c(OC)c1 | 36.7% | 26.7% | 10%
2 | COc1cc([C@@H]2c3cc(OCc4ccccc4)c(OCc4ccccc4)cc3[C@@H](OC(=O)Cc3ccccc3)[C@H]3COC(=O)[C@H]23)cc(OC)c1OC | 40% | 16.7% | 3.3%
3 | COc1cc2c(cc1OC)[C@H](OC(C)=O)[C@H]1COC(=O)[C@@H]1[C@@H]2c1cc(OC)c(OC)c(OC)c1 | 36.7% | 23.3% | 10%
4 | CCCCCCCC(=O)O[C@H]1c2cc(OC)c(OC)cc2[C@@H](c2cc(OC)c(OC)c(OC)c2)[C@H]2C(=O)OC[C@@H]21 | 53.3% | 30% | 10%
5 | COc1cc2c(cc1OC)[C@H](OC(=O)c1ccc(C)cc1)[C@H]1COC(=O)[C@@H]1[C@@H]2c1cc(OC)c(OC)c(OC)c1 | 33.3% | 16.7% | 6.7%
6 | CCCC(=O)O[C@H]1c2cc(OC)c(OC)cc2[C@@H](c2cc(OC)c(OC)c(OC)c2)[C@H]2C(=O)OC[C@@H]21 | 33.3% | 20% | 6.7%
7 | COc1cc2c(cc1OC)[C@@H](O)[C@H]1COC(=O)[C@@H]1[C@@H]2c1cc(OC)c(OC)c(OC)c1 [6,7-O,O-DEMETHYLENE-6,7-O,O-DIMETHYLEPIPODOPHYLLOTOXIN] | 40% | 23.3% | 16.7%
8 | COc1cc2c(cc1OC)[C@H](OC(=O)c1ccc([N+](=O)[O-])cc1)[C@H]1COC(=O)[C@@H]1[C@@H]2c1cc(OC)c(OC)c(OC)c1 | 46.7% | 13.3% | 3.3%
9 | COc1cc2c(cc1OC)[C@@H](OC(=O)Cc1ccccc1)[C@H]1COC(=O)[C@@H]1[C@@H]2c1cc(OC)c(OC)c(OC)c1 | 33.3% | 16.7% | 10%
10 | CCCCCC(=O)O[C@@H]1c2cc(OCc3ccccc3)c(OCc3ccccc3)cc2[C@@H](c2cc(OC)c(OC)c(OC)c2)[C@H]2C(=O)OC[C@@H]21 | 33.3% | 13.3% | 10%
11 | COc1cc([C@@H]2c3cc(OCc4ccccc4)c(OCc4ccccc4)cc3[C@@H](OC(=O)Cc3cccc4ccccc34)[C@H]3COC(=O)[C@H]23)cc(OC)c1OC | 33.3% | 26.7% | 3.3%
12 | COc1cc([C@@H]2c3cc4c(cc3[C@H](O)[C@H]3COC(=O)[C@H]23)OCO4)cc(OC)c1OC [PODOFILOX] | 40% | 23.3% | 13.3%
13 | COc1cc([C@@H]2c3cc(OCc4ccccc4)c(OCc4ccccc4)cc3[C@H](O)[C@H]3COC(=O)[C@H]23)cc(OC)c1OC [6,7-O,O-DEMETHYLENE-6,7-O,O-DIBENZYLPODOPHYLLOTOXIN] | 33.3% | 33.3% | 10%
14 | COc1cc([C@@H]2c3cc(O)c(O)cc3[C@H](O)[C@H]3COC(=O)[C@H]23)cc(OC)c1OC [6,7-O,O-DEMETHYLENEPODOPHYLLOTOXIN] | 23.3% | 6.7% | 0%
15 | CCCCCC(=O)O[C@H]1c2cc(OC)c(OC)cc2[C@@H](c2cc(OC)c(OC)c(OC)c2)[C@H]2C(=O)OC[C@@H]21 | 36.7% | 23.3% | 6.7%
16 | COc1cc2c(cc1OC)[C@H](OC(=O)c1cccc([N+](=O)[O-])c1)[C@H]1COC(=O)[C@@H]1[C@@H]2c1cc(OC)c(OC)c(OC)c1 | 36.7% | 16.7% | 3.3%
17 | COc1cc2c(cc1OC)[C@H](OC(=O)Cc1cccc3ccccc13)[C@H]1COC(=O)[C@@H]1[C@@H]2c1cc(OC)c(OC)c(OC)c1 | 60% | 26.7% | 10%
18 | COc1cc2c(cc1OC)[C@H](OC(=O)c1cccc(Cl)c1)[C@H]1COC(=O)[C@@H]1[C@@H]2c1cc(OC)c(OC)c(OC)c1 | 50% | 23.3% | 3.3%
19 | COc1cc2c(cc1OC)[C@@H](OC(=O)c1cccc([N+](=O)[O-])c1)[C@H]1COC(=O)[C@@H]1[C@@H]2c1cc(OC)c(OC)c(OC)c1 | 36.7% | 26.7% | 10%
20 | CC(=O)O[C@@H]1C[C@H](O)[C@@]23CO[C@@H](O)[C@]1(C)[C@@H]2C[C@@H](O)[C@]1(C)[C@@H]3C(=O)[C@H](OC(C)=O)[C@@]2(C)[C@H](c3ccoc3)C[C@H]3O[C@]321 [TOOSENDANIN] | 50% | 20% | 10%
21 | COc1cc2c(cc1OC)[C@H](O)[C@H]1COC(=O)[C@@H]1[C@@H]2c1cc(OC)c(OC)c(OC)c1 [6,7-O,O-DEMETHYLENE-6,7-O,O-DIMETHYLPODOPHYLLOTOXIN] | 36.7% | 23.3% | 0%
22 | CCCCCC(=O)O[C@@H]1c2cc(OC)c(OC)cc2[C@@H](c2cc(OC)c(OC)c(OC)c2)[C@H]2C(=O)OC[C@@H]21 | 43.3% | 26.7% | 23.3%
23 | COc1cc2c(cc1OC)[C@H](OC(=O)Cc1ccccc1)[C@H]1COC(=O)[C@@H]1[C@@H]2c1cc(OC)c(OC)c(OC)c1 | 26.7% | 13.3% | 3.3%
24 | COc1cc([C@@H]2c3cc(OCc4ccccc4)c(OCc4ccccc4)cc3[C@@H](OC(=O)c3cccc([N+](=O)[O-])c3)[C@H]3COC(=O)[C@H]23)cc(OC)c1OC | 33.3% | 6.7% | 3.3%
25 | COc1cc2c(cc1OC)[C@H](OC(=O)CCl)[C@H]1COC(=O)[C@@H]1[C@@H]2c1cc(OC)c(OC)c(OC)c1 | 26.7% | 13.3% | 0%
26 | CCCC(=O)O[C@@H]1c2cc(OC)c(OC)cc2[C@@H](c2cc(OC)c(OC)c(OC)c2)[C@H]2C(=O)OC[C@@H]21 | 36.7% | 10% | 3.3%
27 | COc1cc2c(cc1OC)[C@@H](OC(=O)Cc1cccc3ccccc13)[C@H]1COC(=O)[C@@H]1[C@@H]2c1cc(OC)c(OC)c(OC)c1 | 50% | 20% | 13.3%
